Most compounds without a hit are left out; they make up all but 10% or so of the library.
L major viab – Leishmania major promastigote growth inhibition, primary screen; inhibition, % at 10 µM; hit rate 9% among 200,000; AID 1063, 2008; Leishmania major promastigotes, resazurin fluorescence viability; in the data active = inhibition above about 50%;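 note: promastigotes grown with compound for 44 hours at 28 °C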
Diaph act CS – compounds boosting diaphorase resazurin reduction – biochemical, uHTS, resorufin fluorescence, counter-screen for diaphorase-coupled primary assays, primary screen; Diaphorase/resazurin coupled assay, 16 min; hits give high values; 1 = vehicle wells, 0 = NADH-free wells; activation factor at 20 µM; hit rate 0.005% among 190,000;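 active = diaphorase activity raised at least twofold by the compound at 20 µM; inactive = activation factor below 2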
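Material: bacterial diaphorase enzyme (C. kluyveri); amount: enzyme 0.07 U/mL final; reagent: NADH substrate 0.114 mM plus resazurin dye 0.1 mM, final; doses: single compound dose of 20 µM, 1% DMSO final; timing: 16 min enzyme reaction, ambient temperature; measured by: fluorescence of resorufin, 544 nm excitation, 590 nm emission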
PMI act – activators of human PMI, primary screen, biochemical, fluorescence intensity, near-Km mannose 6-phosphate | purified human PMI, coupled resazurin fluorescence, 20 min; hits give high values; 1 = vehicle control, 0 substrate-free wells | hit rate 0.005% among 190,000 | Mannose-6-phosphate isomerase (Homo sapiens), P34949 | activation factor at 20 µM;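 active = activation factor of 2 or more at 20 µM, relative to plate controls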
Target sequence (P34949 whole entry, looked up): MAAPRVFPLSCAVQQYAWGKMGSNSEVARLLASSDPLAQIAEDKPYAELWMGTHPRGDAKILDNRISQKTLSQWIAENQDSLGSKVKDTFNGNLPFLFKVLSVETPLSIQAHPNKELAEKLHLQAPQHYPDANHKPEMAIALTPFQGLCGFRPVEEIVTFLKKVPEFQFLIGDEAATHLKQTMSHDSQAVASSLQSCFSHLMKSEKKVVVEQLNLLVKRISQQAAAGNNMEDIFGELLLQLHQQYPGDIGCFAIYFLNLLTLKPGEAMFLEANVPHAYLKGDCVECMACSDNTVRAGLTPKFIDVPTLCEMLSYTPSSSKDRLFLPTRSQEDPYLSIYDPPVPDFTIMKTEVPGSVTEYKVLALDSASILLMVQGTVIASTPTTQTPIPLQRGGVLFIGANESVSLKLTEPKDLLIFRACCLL
WT yeast gro inh – growth inhibition of WT strain, primary screen, mitochondrial fusion inhibitor project, WT and mutant strains, chemical genetic. mitochondrial fusion phenotypic screen. inhibition, % at 10 µM. hit rate 2.1% among 190,000. AID 1362, 2008; in the data active = inhibition above about 58%; tested in S. cerevisiae
PMI act satM6P – human PMI activators, high substrate, primary screen, biochemical, fluorescence intensity, near-saturating mannose 6-phosphate | hit rate 0.34% among 190,000 | coupled PMI enzyme assay, resazurin fluorescence, 20 min; hits give high values; 1 = untreated enzyme, 0 = substrate-free blank | activation factor at 20 µM | AID 1216, 2008 | Mannose-6-phosphate isomerase (Homo sapiens), P34949;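 active = activation factor of 2 or more at 20 µM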
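Test system: human phosphomannose isomerase with PGI, G6PDH, diaphorase coupling enzymes; amount: 15 ng/mL PMI; incubation: enzyme reaction with compound 20 min at room temperature; technique: resorufin fluorescence (Ex 544/Em 590 nm) from resazurin via diaphorase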
Active calls of the source: *.

SMILES | L major viab | Diaph act CS | PMI act | WT yeast gro inh | PMI act satM6P
CC(=O)NCCc1ccc(S(=O)(=O)Nc2cccnc2)cc1 | -6 | 0.9 | 0.9 | 3 | 0.9
CC1CN(C(=O)Nc2ccc3snnc3c2)c2ccccc21 (stereo not drawn) | 51* | 0.9 | 0.9 | 10 | 0.8
CCOC(=O)N/N=C/c1ccc(N(CC)CC)cc1O | -12 | 0.7 | 0.8 | 6 | 0.5
CC1Cc2ccccc2N1C(=O)C1CCN(S(=O)(=O)Cc2ccccc2)CC1 (stereo not drawn) | 54* | 0.9 | 1 | -21 | 1
CC(C)CCOC(=O)C[N+](C)(C)CCOC1CC2CCC1(C)C2(C)C (stereo not drawn) | 91* | 1 | 1.1 | 19 | 1.2
CCCCN(C(=O)c1cc2ccccc2o1)c1c(N)n(CCC)c(=O)[nH]c1=O | -4 | 1 | 1 | 8 | 1
Cc1ccc(OCCn2c(CCNC(=O)C(C)C)nc3ccccc32)cc1 | 1 | 0.9 | 1 | 30 | 1
CC(C)(C)NCC(O)(c1ccc(Cl)cc1)c1ccc(Cl)cc1 | 24 | 1 | 1.1 | 0 | 1.1
COc1ccc(CCN2C(=O)CC(N3CCN(S(=O)(=O)c4ccccc4)CC3)C2=O)cc1OC (stereo not drawn) | -4 | 0.9 | 1 | -8 | 1
CCN1C(=O)C(CC(=O)Nc2ccc(F)cc2)N(Cc2ccco2)C1=S (stereo not drawn) | 7 | 0.9 | 1 | 14 | 1
O=C(CCCN1Cc2ccccc2C1)c1ccc(F)cc1 | 93* | 0.9 | 1.1 | -4 | 1.1
NNC(=O)c1sccc1OCc1ccc(Cl)cc1Cl | 16 | 0.9 | 1 | -1 | 1
COc1ccccc1Oc1c(C)oc2c(CN3CCN(C)CC3)c(O)ccc2c1=O | 21 | 0.8 | 0.9 | 1 | 1
Cc1ccc(C)c(NC(=O)Cn2nc([N+](=O)[O-])c(Br)c2C)c1 | 73* | 0.9 | 1 | -11 | 1
O=C(C1CCN(CCCc2ccccc2)CC1)N(CCc1ccccc1)Cc1ccccc1 | 91* | 0.9 | 1 | 34 | 1.1
O=C(CSCc1cccc(Cl)c1)Nc1ccccc1-c1ccccc1 | 87* | 0.8 | 0.8 | 64* | 0.8
N#CC1=C(N)N(c2ccccc2)C2=C(C(=O)CCC2)C1c1ccsc1 (stereo not drawn) | 55* | 0.7 | 0.8 | -1 | 0.7
Cc1ccc(NC(=O)N(C2CCCCC2)C(C)c2cccnc2)cc1C (stereo not drawn) | 83* | 0.8 | 1 | 3 | 0.9
COc1cc(/C=N/NC(=Nc2ccc(C)cc2)c2nc3ccccc3s2)ccc1O | 6 | 0.9 | 1 | 75* | 1.1
COCCn1c(SCC(=O)c2c[nH]c3ccccc23)nnc1-c1ccncc1 | 83* | 1 | 1 | -6 | 1.1
COc1cc(C2CC(=O)Nc3c2c(=O)nc2c(C)cccn32)cc(OC)c1OC (stereo not drawn) | -9 | 1 | 1 | 0 | 0.9
O=C(NCc1ccccc1)N1CCC(CO)(CCc2ccccc2)CC1 | -3 | 0.9 | 1.1 | 3 | 1
CC[C@H](C)NC(=O)c1ccc(Cn2c(=S)[nH]c3c([nH]c4ccc(OC)cc43)c2=O)cc1 | -2 | 1 | 1 | -16 | 1.1
C[n+]1c2n(c3ccccc31)N=C(c1ccc(Br)cc1)CS2 | 97* | 0.8 | 0.9 | 51 | 1
COc1ccc(NC(=S)NCCc2c(C)[nH]c3ccc(OC)cc23)cc1 | 62* | 1 | 1.1 | -45 | 1.1
SMILES | L major viab | Diaph act CS | PMI act | WT yeast gro inh | PMI act satM6P
COc1cccc(C=Nc2ccccc2C(=O)Nc2ccccc2)c1O | 52* | 1 | 1 | -17 | 1
Cc1ccc(SCC(=O)Nc2cccc(C(=O)NC(C)(C)C)c2)cc1 | 95* | 0.9 | 1 | 27 | 1.1
CN(C)CCNC(=O)c1cccc(NS(=O)(=O)c2ccc(Cl)c(Cl)c2)c1 | -5 | 0.9 | 1 | 3 | 1
CCOC(=O)c1c(NC(=O)CSC(=S)N2CCOCC2)sc(C)c1C | 0 | 1 | 0.9 | -20 | 1
Cc1cc2oc(=O)cc(Cn3ncc(Cl)c(Cl)c3=O)c2cc1Cl | 100* | 0.8 | 1 | -1 | 0.9
COc1cccc(CN(Cc2cccnc2)S(=O)(=O)c2ccc(-n3cnnn3)c(C)c2)c1 | 100* | 1 | 1 | -23 | 1.1
NC(=O)c1ccsc1NC(=O)c1ccc(N2CCCC2=O)cc1 | 13 | 0.8 | 0.9 | 15 | 0.7
Cc1nnc(SCC(=O)NC(=O)Nc2ccc3c(c2)OCCO3)s1 | 8 | 0.9 | 1 | 3 | 1
COc1cccc(C(=O)Nc2sc3c(c2C#N)CCN(C(C)=O)C3)c1 | -5 | 0.9 | 0.6 | 3 | 0.7
O=C(CSCc1ccc(Cl)cc1)Nc1ccc(S(=O)(=O)N2CCOCC2)cc1 | 88* | 0.7 | 0.9 | 11 | 0.9
CN(C)CCNC(=O)c1ccc2c(c1)N(Cc1ccc(F)cc1)CCS2 | 100* | 0.9 | 1 | -1 | 1
COc1ccc(NC(=O)c2cccs2)cc1 | 2 | 0.9 | 1 | 5 | 1
C=CCc1ccc(OCC(O)COc2ccc(CC=C)cc2OC)c(OC)c1 | 12 | 0.7 | 0.8 | 9 | 0.9
CC1CCCC(NC(=O)COC(=O)CSc2ccc3ccccc3c2)C1C (stereo not drawn) | 55* | 0.7 | 1 | 7 | 0.9
Cc1csc(NC(=O)c2cccn2C)n1 | 0 | 0.9 | 1 | 85* | 1
O=c1[nH]c(=O)n(Cc2ccccc2)c2c1CCC2 | 3 | 1 | 1 | -31 | 1
CC1CCN(CCOCCOc2ccccc2Br)CC1 | 82* | 0.8 | 1.1 | -3 | 1.1
COc1ccccc1N1CCN(C(=O)CCCN2C(=O)c3cccc4cccc(c34)C2=O)CC1 | 46 | 0.9 | 1 | 14 | 1
Fc1ccc(NC(=S)NC2CC3CCC(C2)N3Cc2ccco2)cc1 (stereo not drawn) | 82* | 1 | 1 | -17 | 1.1
O=C(Nc1cccc(S(=O)(=O)c2cccc(NC(=O)C3CC3)c2)c1)C1CC1 | 99* | 0.8 | 0.9 | -7 | 0.9
O=C(CCl)N1N=C(c2cccs2)CC1c1ccco1 (stereo not drawn) | 96* | 0.7 | 1 | -32 | 0.9
O=C(/C=C/c1cccc(Cl)c1)NCCN1CCOCC1 | 1 | 0.9 | 1 | 3 | 1.1
O=[N+]([O-])c1ccc(-c2nc3ccc([N+](=O)[O-])cc3[nH]2)cc1 | 32 | 0.9 | 1 | 13 | 1
COC(=O)C1=NNC2(c3ccc(Cl)cc3)C(=O)N(c3ccccc3)C(=O)C12 (stereo not drawn) | -5 | 0.9 | 0.9 | -1 | 1
CCCCCOC(=O)NC1CCS(=O)(=O)C1 (stereo not drawn) | -3 | 1 | 1.1 | -12 | 1
Cc1c(N(C)C)nc2ccccc2c1N | 16 | 0.8 | 0.8 | 14 | 0.8
